# Source: PubChem BioAssay
# Only some compounds are listed: those with a hit (about 4.3% of all), similar ones and a draw of the others.
# CHO parental Ca: counter-screen for OX1R antagonists: effect in parental CHO cells | parental CHO-K1, ATP-induced calcium, Fluo-8 fluorescence | inhibition, % at 5.6 µM | 0.63% of 330,000 active;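 active = inhibition above that plate's mean sample inhibition plus 3 SD, cut at about 26% in these data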;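 note: 0% = ATP-challenged DMSO wells and 100% = DMSO wells without ATP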
#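 Test system: untransfected parental CHO cell line; also added: ATP stimulus; dosing: 5.6 µM, single dose; signal: calcium-sensitive Fluo-8 fluorescence; measure: percent inhibition of ATP-evoked calcium rise, normalized to controls; benchmarks: low control ATP plus DMSO, high control DMSO only; replication: one well per compound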
# OX1R antag-1: antagonists of human orexin 1 receptor (OX1R) | OX1R-expressing cells, FRET antagonist read-out | inhibition, % at 6.6 µM | 1.8% of 330,000 active | AID 485270; in the data active = inhibition mostly above about 38%, no sharp cut-off; inactive = mostly below about 40%;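 note: 0% = agonist challenge alone and 100% = reference antagonist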
# OX1R antag-2: antagonists of human orexin 1 receptor. AID 434989. CHO/OX1R cells, Fluo-8 calcium fluorescence, orexin A. inhibition, % at 5 µM. O43613. 0.43% of 330,000 active;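 active = inhibition above its plate's threshold, mean inhibition of all tested compounds on the plate plus 3 SD, cut at about 37% in these data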;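 note: 0% = orexin A challenge wells and 100% = SB-334867-A antagonist wells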
# TAAR1 ag: human TAAR1 agonism | Q96RJ0 | 0.99% of 360,000 active | CHO RD-HGA16 TAAR1, Fluo-8 calcium fluorescence; vehicle wells 0%, saturating PEA agonist 100% | activation, % at 3 µM;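 active = activation above the mean activation of all test compounds in the run plus 3 SD, cut at about 38% in these data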
# Target sequence (Q96RJ0 whole entry, looked up): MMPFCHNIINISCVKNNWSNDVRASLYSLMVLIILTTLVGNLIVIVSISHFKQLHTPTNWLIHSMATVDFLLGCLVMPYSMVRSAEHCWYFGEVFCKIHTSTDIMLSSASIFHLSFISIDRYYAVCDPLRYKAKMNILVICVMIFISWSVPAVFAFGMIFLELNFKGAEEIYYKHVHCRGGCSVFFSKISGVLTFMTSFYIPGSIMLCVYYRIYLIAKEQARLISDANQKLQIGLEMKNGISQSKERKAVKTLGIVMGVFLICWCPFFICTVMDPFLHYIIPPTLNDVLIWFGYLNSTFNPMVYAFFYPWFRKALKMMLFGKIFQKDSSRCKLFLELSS
#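 System: CHO-derived RD-HGA16 cells with stable Gα16 and human TAAR1. Times: 17-24 h plating, Fluo-8 75 min 37 °C, 30 min RT. Measured by: calcium-sensitive Fluo-8 signal, excitation 470-495, emission 515-575 nm. Read-out basis: % activation relative to PEA EC100 response. Control set: DMSO and PEA EC100. Repeats: no replicates (n 1).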
# GalR3 antagonist: human GalR3 antagonism; HEK293 GalR3-CNG cAMP membrane potential fluorescence; galR3 body fused to GalR1 C-terminus; inhibition, % at 3 µM; 0.44% of 360,000 active;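 active = inhibition above the screen-wide average plus 3 SD, cut at about 13% in these data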;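 note: forskolin and galanin both at EC90 stimulate the cells; cAMP rise reported by CNG channel membrane potential dye signal; 0% = forskolin plus galanin with DMSO and 100% = forskolin alone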
# TAAR1 antagonist: human TAAR1 antagonism. inhibition, % at 3 µM. CHO RD-HGA16 TAAR1, Fluo-8 calcium fluorescence, antagonist. 1.5% of 360,000 active. AID 624466;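 active = inhibition above a per-plate cutoff, the mean inhibition of test compounds on that plate plus 3 SD, cut at about 49% in these data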;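 note: 0% = DMSO plus EC80 beta-PEA response and 100% = DMSO alone without agonist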
#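 System: CHO RD-HGA16 cells bearing hTAAR1. Reagent: EC80 β-phenethylamine stimulus. Schedule: seeding 17-24 h prior, 75-min 37 °C, 30-min RT dye loading. Signal: Fluo-8 intracellular calcium dye fluorescence, real-time kinetic reads. Read-out: % inhibition from peak post-agonist over basal fluorescence ratio. Benchmarks: vehicle wells and EC80 agonist wells. Replicates: n of 1.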
# Active calls of the source: *; nt = no result given.
SMILES,CHO parental Ca,OX1R antag-1,OX1R antag-2,TAAR1 ag,GalR3 antagonist,TAAR1 antagonist
O=C(NCc1ccccc1)[C@H]1CCCN1C(=O)[C@H]1CCCN1C(=O)c1cccc(Cl)c1,nt,nt,nt,0,-2,-22
O=C(c1cc2cc([N+](=O)[O-])ccc2s1)N1CCOCC1,-6,46*,-4,6,-8,4
CC(NC(=O)CSc1nnc(-c2cc3cc(Cl)ccc3o2)n1C)c1ccccc1 (stereo not drawn),-13,54*,-26,5,-4,7
Cc1cc(Nc2ccc(C)c(Cl)c2)nc(N2CCOCC2)n1,-27,15,-11,1,-3,-7
C=CCc1cccc(/C=N/NC(=O)C(=O)Nc2ccc(C)cc2)c1O,-14,49*,-16,6,-4,-3
CC(=O)c1cccc(NC(=O)Nc2cccs2)c1,-17,22,-10,42*,-8,28
CCOC(=O)c1ccc(NC(=S)NCCc2ccccc2)cc1,60*,32,39,39*,0,4
Cc1ccc(S(=O)(=O)N(CC(=O)Nc2ccccc2C(=O)O)c2ccccc2C)cc1,7,15,3,4,-4,5
Cc1c(C(=O)NCc2ccc3c(c2)OCO3)sc2nc(-c3ccccc3)cn12,-4,1,-13,1,nt,19
CCc1nnc(N/N=C/c2ccc(O)c(OC)c2)n1N,1,59*,-1,14,-9,-8
COCC(=O)NC1CC(C)(C)Cc2c1cnn2-c1ccc(F)cc1 (stereo not drawn),-4,1,-18,0,-1,2
Nc1nc2ncccc2cc1C(=O)NC1CC1,nt,nt,nt,0,-6,-21
COc1ccc2c(c1)[nH]c1c(=O)n(Cc3ccccn3)cnc12,-8,16,-17,2,-3,5
COc1ccc(CNC(=O)C2CCN(c3cc(C(=O)Nc4cccc(OC)c4)ccn3)CC2)cc1,-28,17,-25,3,-4,49*
O=C(NCCc1c[nH]c2ccccc12)C(=O)c1c[nH]c2ccccc12,-18,12,-4,40*,-1,62*
Cc1ccc([C@H]2N[C@]3(CCCN(Cc4ccc(Cl)cc4)C3=O)[C@H]3C(=O)N(Cc4ccccc4)C(=O)[C@@H]23)cc1,nt,nt,nt,2,-1,-6
CC1(C(=O)NCc2ccco2)Cc2c(-c3ccccc3)ccnc2O1 (stereo not drawn),nt,nt,nt,1,-2,-18
O=S(=O)(/C=C/c1ccccc1)c1ccccc1,14,9,-2,9,-3,1
O=C(O)CSc1cc(NS(=O)(=O)c2ccc(Cl)cc2)c2ccccc2c1O,-10,22,-15,2,-7,0
O=C1CSC(=S)N1/N=C/c1cc(Br)c(O)c(Br)c1,75*,46,90*,nt,nt,nt
N#CCc1ccc(OCCCN2CCC(C(O)(c3ccccc3)c3ccccc3)CC2)cc1,nt,nt,nt,24,-6,9
COc1ccc(-c2noc(N3CCC(C(=O)Nc4cccc(OC)c4)CC3)n2)cc1,-10,1,-7,2,nt,35
O=C(NCCc1ccccc1)C1=COCCO1,7,13,-9,0,-3,2
O=C(c1ccccc1)c1cc[n+]([O-])cc1,-3,42*,-14,15,-4,11
CC(=O)c1ccc(NC(=O)/C(Cl)=C/c2ccccc2)cc1,42*,18,-8,4,1,1
O=C(COC(=O)c1cc(=O)[nH]c2ccccc12)Nc1nc(-c2ccccc2)cs1,-6,13,-1,7,0,50*
CC(C)CNC(=O)c1cccc2c1-c1ccccc1C2=O,-18,3,-36,4,-9,4
Cc1ccnc(NC(=O)CNC(=O)Cc2cccc3ccccc23)c1,-3,13,-11,1,-6,-7
Cc1ccc(C(=O)N2CCC3(CC2)Oc2ccc(Cl)cc2C(=O)C32CC(c3cccnc3)=NO2)s1 (stereo not drawn),-21,27,-12,7,-3,31
